# AF4-AF9 inh: inhibitors of AF4 peptide binding to AF9, primary screen, biochemical, AlphaScreen, biotin-AF4 peptide, FLAG-AF9, single point | Protein AF-9 (Homo sapiens), P42568 | inhibition, % at 10 µM | actives 0.47% (n = 350,000);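 active means every replicate reaching a set inhibition limit, whatever the replicate mean, cut at about 25% in these data; inconclusive means mean inhibition reaches that limit but some replicates miss it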;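 further: 0% = plate neutral control median and 100% = total signal loss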
# PDI turbidity: inhibitors of human PDI, primary screen, biochemical, turbidity, single point, plate reader. Protein disulfide-isomerase (Homo sapiens), P07237. AID 588391, 2011. actives 0.052% (n = 350,000). PDI insulin aggregation turbidity, A650, 90 min. inhibition, % at 10 µM;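 active means mean inhibition across replicates of 30% or more, whatever share of single replicates reach that level; inconclusive means mean inhibition below 30% while every single replicate reaches 30%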
# ARNT TACC3 PPI: disruptors of ARNT/TACC3 protein interaction, primary screen, biochemical, AlphaScreen, single concentration | AlphaScreen His-ARNT PAS-B/GST-TACC3 binding, luminescence; TACC3 fragment carries E629A point mutation | inhibition, % at 9.99 µM | actives 0.66% (n = 390,000) | AID 623870, 2012;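 active means mean inhibition of replicates at least 50% and at least half of replicates each reaching 50%; inconclusive means half or more replicates reach 50% but mean below 50%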;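 further: 0% = complete ARNT plus TACC3 wells and 100% = ARNT alone without TACC3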
# ERp5 block: inhibitors of ERp5-driven insulin aggregation, primary screen, biochemical, turbidity, absorbance 650 nm, single point. Protein disulfide-isomerase A6 (Homo sapiens), Q15084. 90 min. actives 0.05% (n = 350,000). inhibition, % at 9.99 µM;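 active means mean replicate inhibition above about 25%, with every replicate also reaching it, limit read from the data, passing the limit was not always enough; inconclusive means only one of those two criteria met; inactive means neither criterion met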
# Target sequence (Q15084 whole entry, looked up): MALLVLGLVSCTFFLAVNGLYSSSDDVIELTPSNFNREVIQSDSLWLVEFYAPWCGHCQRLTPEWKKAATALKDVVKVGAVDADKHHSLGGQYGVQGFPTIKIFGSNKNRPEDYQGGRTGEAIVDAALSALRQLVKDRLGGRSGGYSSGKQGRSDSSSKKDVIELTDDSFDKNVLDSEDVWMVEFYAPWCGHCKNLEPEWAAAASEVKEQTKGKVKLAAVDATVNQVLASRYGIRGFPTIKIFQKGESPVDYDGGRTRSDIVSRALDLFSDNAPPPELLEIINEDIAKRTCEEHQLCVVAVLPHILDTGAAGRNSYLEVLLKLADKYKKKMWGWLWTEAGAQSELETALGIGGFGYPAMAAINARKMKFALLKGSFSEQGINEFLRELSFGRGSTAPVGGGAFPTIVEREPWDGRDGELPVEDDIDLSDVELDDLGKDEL
# FGF22 binding: binders of human FGF22 protein, primary screen, FGF22 synaptogenesis inhibitor project, biophysical, thermal shift, single point; recombinant FGF22 thermal shift, SYPRO orange fluorescence; percent of sucrose octasulfate shift, DMSO zero; activity (Tm shift, normalised), % at 9.99 µM; actives 1.5% (n = 340,000); AID 651658, 2012;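 active means mean Tm shift, scaled 0 neutral to 100 positive control, at about 1.3% or above, every replicate too, limit read from the data; inconclusive means no clear call, values can overlap the other calls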
# Target sequence (Q9HCT0 whole entry, looked up): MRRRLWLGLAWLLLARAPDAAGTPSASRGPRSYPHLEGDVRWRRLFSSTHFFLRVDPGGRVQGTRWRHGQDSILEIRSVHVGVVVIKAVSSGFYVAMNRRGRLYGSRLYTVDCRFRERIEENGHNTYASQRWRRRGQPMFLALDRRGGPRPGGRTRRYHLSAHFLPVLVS
# FN deposition inh: inhibitors of fibronectin matrix deposition, primary screen, AH1F cells, Alexa488-fibronectin fluorescence, plate reader. AH1F fibroblasts, overnight. actives 0.086% (n = 350,000). inhibition, % at 12.6 µM;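 active means mean inhibition across replicates of 30% or more, regardless of how many single replicates reach that level; inconclusive means mean under 30% yet at least half of replicates reach 30%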;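 further: positive control wells lacked labelled fibronectin entirely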
#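 Schedule: 1 h cell adhesion before compound, then overnight fibronectin incubation; test system: AH1F fibroblast monolayer depositing Alexa488-labelled fibronectin into matrix; quantity: 10000 AH1F cells per well; probe or stimulus: fluorescent fibronectin at 24 nM final; signal: fluorescence, ex 485 nm, em 525 nm; evaluation: percent inhibition as loss of matrix-bound fibronectin fluorescence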
# AlphaScreen ctr: AlphaScreen signal interference compounds, dose response, artefact control for ARNT-TACC3 interaction inhibitor project, biochemical, luminescence, cherry-pick; shares compounds with ARNT TACC3 PPI; His-ARNT PASB-GST AlphaScreen artifact counter-screen; AC50, µM (titrated, usually from 68 µM), without a hit: at the highest dose activity change, negative = signal decrease; actives 50% (n = 1,200); AID 651705, 2012;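 active means every separate test run was called active for a drop in luminescence, with AC50 within twice the top valid dose, actives reach about 71 µM in these data; inconclusive means the separate test runs disagree in their calls; inactive means all runs inactive, including signal change in the wrong direction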
# An asterisk follows results filed as active; ? = inconclusive; / = no result given; [ ] = dose if it differs, or a comment. Most compounds without a hit are left out; they make up all but 2.1% or so of the library.
SMILES,AF4-AF9 inh,PDI turbidity,ARNT TACC3 PPI,ERp5 block,FGF22 binding,FN deposition inh,AlphaScreen ctr
CN(C)c1nc(-c2ccccn2)nnc1-c1ccccc1,/,-4,64*,/,/,4,1.1µM*
Cc1nn2c(nc1=O)NNC2(C)C(C)(C)C (stereo not given),-2,0,64*,4,0,6,-3%
O=C(N[C@H]1CC[C@H](CCn2cc(-c3ccccn3)nn2)O[C@H]1CO)c1cccnc1,0,/,85*,-1,0,/,44µM*
CCC(=O)Nc1ccc2c(c1)C(=O)N(C)C[C@@H](OC)[C@@H](C)CN(C(=O)CN(C)C)[C@H](C)CO2,/,/,/,/,/,-13,/
COc1ccc2c3c([nH]c2c1)[C@@H](CO)N(C)CC31CN(C(=O)c2ccccn2)C1,2,/,/,/,/,/,/
COC(=O)C[C@@H]1CC[C@@H]2[C@H](COc3ccc(NC(=O)Nc4cccc(C)c4)cc3C(=O)N2C)O1,5,/,-10,4,0,-8,/
O=c1[nH]c(N2CCOCC2)cc2ccccc12,-1,4,41*,4,0,2,-8%
C[C@@H]1CCCCO[C@@H](CN(C)S(=O)(=O)c2ccc(Cl)cc2)[C@H](C)CN([C@@H](C)CO)C(=O)c2cc(NC(=O)Nc3ccccc3)ccc2O1,2,/,7,0,0,/,/
CCCCCCNc1cc2n(c(=O)n1)CCc1cc(OC)c(OC)cc1-2,/,5,58*,/,/,6,-30%
NC1=NC(=O)/C(=C/c2ccc(Br)cc2)S1,-2,-7,0,1,0,-7,/
C[C@@H]1CN([C@H](C)CO)C(=O)c2cc(NC(=O)Cc3ccccc3)ccc2O[C@@H](C)CCCCO[C@@H]1CN(C)Cc1ccc2c(c1)OCO2,/,/,-1,/,0,/,/
C[C@H](CO)N1C[C@H](C)[C@H](CN(C)Cc2ccncc2)Oc2cc(Br)ccc2S1(=O)=O,-3,/,6,-1,0,15,/
COc1ccc(S(=O)(=O)N2CCCOC2CNC(=O)C(=O)NCCCn2ccnc2)cc1OC (stereo not given),-1,0,40*,3,0,-14,-11%
c1ccc(-c2nc3ccccc3[nH]2)nc1,7,4,59*,0,0,-5,-16%
COc1ccc2nc(/N=C/c3c(C)[nH]n(-c4ccc(C)cc4)c3=O)sc2c1,3,2,55*,-8,0,-4,-37%
O=C(c1cccc(F)c1)N1CCCCN2[C@H](CO)[C@@H](c3ccc(-c4ccc(F)cc4)cc3)[C@H]2C1,2,/,4,4,0,/,/
CO[C@@H]1CN(C)C(=O)c2ccc(NC(=O)c3ccccn3)cc2OC[C@@H](C)N(Cc2ccccn2)C[C@H]1C,/,/,95*,/,/,/,20µM*
COc1cc(/C=N/Nc2nn3cnnc3c3ccccc23)ccc1O,/,-2,50*,/,/,-10,-30%
N#CC1=C(N)Oc2n[nH]c(-c3ccccn3)c2C1c1c(F)cccc1Cl (stereo not given),/,-5,55*,/,/,/,-8%
O=C(C[C@@H]1CC[C@H](NC(=O)NC2CCCCC2)[C@H](CO)O1)NCc1ccc(Cl)cc1,-1,/,-2,13,0,8,/
O=C(N[C@H]1CC[C@@H](CCn2cc(-c3ccccn3)nn2)O[C@H]1CO)c1ccncc1,-1,/,65*,1,0,-23,31µM*
O=S(=O)(N[C@@H]1CCCN(Cc2ccc(OCCO)cc2)C1)c1ccc2ccccc2c1,14,/,9,4,0,/,/
CC1CCCCN1CCCNC(=O)C1CCN(c2nnc(-n3cccc3)s2)CC1 (stereo not given),8,7,1,-8,0,0,/
COCc1cc(C)n(CC(=O)N2CCCC2)c(=O)c1C#N,/,-2,/,/,/,-5,/
CCNC(=O)C(=O)N/N=C/c1cc([N+](=O)[O-])ccc1O,-1,1,61*,1,0,-4,25µM*
SMILES,AF4-AF9 inh,PDI turbidity,ARNT TACC3 PPI,ERp5 block,FGF22 binding,FN deposition inh,AlphaScreen ctr
Oc1ccc(CN2CCC(Cc3ccccc3)CC2)c2cccnc12,76*,/,/,-6,0,/,5µM*
COc1ccc(Cc2c(C(C)(C)C)nc3cc(C)c(Br)c(C)n23)c(C)c1,1,/,/,1,0,-3,/
CC1CCCC(C)N1C(=O)COC(=O)c1ccc([N+](=O)[O-])o1 (stereo not given),-3,-5,30*,5,0,7,-17%
C[C@@H]1CN([C@@H](C)CO)C(=O)c2cc(NC(=O)C3CC3)ccc2O[C@@H]1CN(C)C(=O)Nc1ccccc1,-2,/,7,5,0,/,/
COc1cc(/C=N/NC(=O)CCn2nnc3ccccc32)ccc1O,0,2,0,-3,0,-4,/
O=C(CSc1ccc2nnc(-c3ccccn3)n2n1)Nc1ccc(F)cc1F,-1,-6,53*,1,0,1,-34%
CC(C)NC(=O)N(C)C[C@H]1OCCCC[C@H](C)Oc2ccc(N(C)C)cc2C(=O)N([C@@H](C)CO)C[C@H]1C,4,/,-1,2,-1,1,/
CCCNC(=O)N1[C@H](CO)[C@@H](c2ccccc2)C12CN(C(=O)CC1CC1)C2,-1,/,/,-1,0,/,/
NC1=NN=C(N2N=C(c3ccco3)CC2(O)C(F)(F)F)n2ncnc2C1 (stereo not given),-4,-7,73*,-1,42,-2,-22%
N[C@H]1CC[C@@H](CCn2cc(-c3ccccn3)nn2)O[C@H]1CO,2,/,75*,0,0,-12,6µM*
COc1cccc(/C=N/Nc2nc3ccccc3[nH]2)c1O,3,-1,58*,-3,0,6,-42%
C[C@@H]1CN([C@@H](C)CO)S(=O)(=O)c2ccc(-c3cncnc3)cc2O[C@@H]1CN(C)C(=O)C1CCC1,-1,/,2,-3,0,/,/
C/C=C/c1cnc2c(c1)C(=O)N([C@@H](C)CO)C[C@H](C)[C@H](CN(C)S(=O)(=O)c1ccc(F)cc1)O2,-8,/,2,7,0,/,/

# Source: PubChem (Broad Institute)
